This is a sample that favours compounds with a hit; in the whole collection about 5.9% have one here.
PTK2B oligo ant: blocks oligomerization of human Pyk2 in cells; z-score (the deposit names both 25 µM and 10 µM); hit rate 0.83% among 99,000; Q293 cells, Pyk2 FERM NanoBiT luminescence; hits give low values; AID 1347419; Q14289;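 active = Z-score of -3 or lower, scaled per plate to the spread of control and sample wells; inactive = z-score above -3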;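 also: negative z-score means lost luminescence so less FERM oligomerization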
Phagocytosis inh: blocks phagocytosis by macrophages | hit rate 0.07% among 110,000 | J774A.1 macrophage IgG-bead phagocytosis, imaging | inhibition, % at 5 µM | AID 1029;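 active = inhibition above the mean of the plate negative controls plus 5 SD, cut at about 13% in these data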;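 also: phagocytic index as fraction of beads internalized from green versus red external bead signal; plate controls were DMSO negative control for no effect and cytochalasin-D positive control for full effect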
HIV Rev-RRE inh: disrupts HIV-1 Rev binding to RRE RNA. P05866. Rev peptide-RRE RNA binding, FRET. inhibition, % at 8 µM. hit rate 0.79% among 97,000. AID 704;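 active = inhibition above the screen-wide mean plus 3 SD, cut at about 35% in these data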;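 also: 0% = median DMSO wells and 100% = median Neomycin B control wells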
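Probe or stimulus: fluorescein-Rev peptide as binding partner; assay system: Cy5-tagged RRE RNA duplex with fluorescein-tagged Rev peptide; timing: 5 min compound–RNA preincubation, then 15 min with peptide, 25 °C; medium: HEPES pH 7.5 buffer with KCl, MgCl2, NaCl and EDTA; signal: fluorescein-to-Cy5 FRET, 480 nm excitation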
DAT uptake mod: human DAT dopamine uptake with cocaine, either direction; LLC-PK1 hDAT cells, [14C]-dopamine uptake with cocaine IC80; actives deviate in either direction; hit rate 1.3% among 110,000; Q01959; AID 449768; B-score at 10 µM;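 active = Z score or B-score, a plate-position-corrected score, falls beyond the plate's 99.7% confidence bounds, in either direction; inactive = both scores lie inside the 99.7% bounds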;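 also: scored against the spread of the other compound wells on the same plate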
Cav32 inh: human Cav3.2 channel inhibition, primary screen; AID 449739; Cav3.2-expressing cells, Fluo-4 calcium fluorescence FDSS; hits give low values; B-score at 10 µM; O95180; hit rate 4% among 100,000;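 active = single-dose well whose peak fluorescence ratio is a statistical outlier from its plate by either plate-standardised score or position-corrected B-score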
Target sequence (O95180 whole entry, looked up): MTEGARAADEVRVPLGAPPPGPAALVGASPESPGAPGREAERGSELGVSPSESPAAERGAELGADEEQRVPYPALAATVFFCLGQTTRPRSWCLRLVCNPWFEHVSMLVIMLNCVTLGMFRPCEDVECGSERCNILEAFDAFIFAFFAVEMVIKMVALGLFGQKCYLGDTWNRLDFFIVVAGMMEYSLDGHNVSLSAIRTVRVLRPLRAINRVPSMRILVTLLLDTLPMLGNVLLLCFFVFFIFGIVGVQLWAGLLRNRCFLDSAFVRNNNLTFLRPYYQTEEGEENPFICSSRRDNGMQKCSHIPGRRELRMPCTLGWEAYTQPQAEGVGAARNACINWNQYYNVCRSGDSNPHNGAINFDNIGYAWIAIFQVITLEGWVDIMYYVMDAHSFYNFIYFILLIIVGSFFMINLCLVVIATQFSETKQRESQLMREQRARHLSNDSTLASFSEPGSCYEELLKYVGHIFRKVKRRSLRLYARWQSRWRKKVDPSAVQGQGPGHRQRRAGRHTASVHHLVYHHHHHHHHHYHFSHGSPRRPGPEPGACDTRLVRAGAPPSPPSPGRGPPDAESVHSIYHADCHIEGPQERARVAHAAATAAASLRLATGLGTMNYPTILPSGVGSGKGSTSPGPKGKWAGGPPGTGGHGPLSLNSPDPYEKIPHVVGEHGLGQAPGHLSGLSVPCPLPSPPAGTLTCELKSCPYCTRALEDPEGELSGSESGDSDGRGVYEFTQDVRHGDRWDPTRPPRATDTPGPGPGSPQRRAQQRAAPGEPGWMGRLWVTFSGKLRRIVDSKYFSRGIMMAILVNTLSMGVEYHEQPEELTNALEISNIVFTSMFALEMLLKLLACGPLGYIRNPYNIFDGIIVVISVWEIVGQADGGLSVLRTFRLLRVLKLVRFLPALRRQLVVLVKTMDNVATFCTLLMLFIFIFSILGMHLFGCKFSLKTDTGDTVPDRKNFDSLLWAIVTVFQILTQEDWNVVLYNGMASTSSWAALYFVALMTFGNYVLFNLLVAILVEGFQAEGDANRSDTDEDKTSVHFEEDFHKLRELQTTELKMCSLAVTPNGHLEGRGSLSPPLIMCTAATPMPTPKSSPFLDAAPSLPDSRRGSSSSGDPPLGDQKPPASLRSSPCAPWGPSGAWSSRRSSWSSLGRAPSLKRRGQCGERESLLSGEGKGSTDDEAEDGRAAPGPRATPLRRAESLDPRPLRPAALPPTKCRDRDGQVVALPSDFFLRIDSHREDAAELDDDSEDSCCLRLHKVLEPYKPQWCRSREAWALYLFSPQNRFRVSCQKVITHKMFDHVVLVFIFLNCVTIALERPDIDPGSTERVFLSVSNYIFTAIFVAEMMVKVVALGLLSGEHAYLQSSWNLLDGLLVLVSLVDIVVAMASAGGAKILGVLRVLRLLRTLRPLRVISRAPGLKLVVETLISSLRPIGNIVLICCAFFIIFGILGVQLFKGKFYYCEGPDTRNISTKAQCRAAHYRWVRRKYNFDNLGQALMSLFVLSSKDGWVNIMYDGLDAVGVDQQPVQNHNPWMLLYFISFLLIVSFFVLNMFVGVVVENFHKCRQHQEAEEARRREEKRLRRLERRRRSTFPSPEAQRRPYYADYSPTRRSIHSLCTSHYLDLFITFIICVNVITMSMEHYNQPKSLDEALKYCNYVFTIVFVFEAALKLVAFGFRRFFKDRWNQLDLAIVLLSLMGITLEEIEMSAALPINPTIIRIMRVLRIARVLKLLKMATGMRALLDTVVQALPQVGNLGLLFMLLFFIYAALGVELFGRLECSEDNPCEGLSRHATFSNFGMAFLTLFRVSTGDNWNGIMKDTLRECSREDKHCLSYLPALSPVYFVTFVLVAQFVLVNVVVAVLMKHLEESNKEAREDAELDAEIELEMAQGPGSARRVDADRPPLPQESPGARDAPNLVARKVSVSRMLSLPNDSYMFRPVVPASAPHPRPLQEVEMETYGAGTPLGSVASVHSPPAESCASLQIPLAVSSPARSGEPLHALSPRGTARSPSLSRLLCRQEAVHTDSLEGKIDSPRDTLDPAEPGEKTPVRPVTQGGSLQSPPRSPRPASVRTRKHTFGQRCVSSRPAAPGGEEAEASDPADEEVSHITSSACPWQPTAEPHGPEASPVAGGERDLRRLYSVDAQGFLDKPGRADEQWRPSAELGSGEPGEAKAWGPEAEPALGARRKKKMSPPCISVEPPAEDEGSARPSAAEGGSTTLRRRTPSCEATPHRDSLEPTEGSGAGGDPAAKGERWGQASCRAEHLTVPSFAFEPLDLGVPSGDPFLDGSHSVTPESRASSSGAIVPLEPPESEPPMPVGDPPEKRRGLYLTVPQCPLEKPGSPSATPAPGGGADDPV
Measles CPE: protection of cells from measles virus; protection (pct of control), % at 4 µM; hit rate 1.5% among 140,000; Measles virus-infected cells, CPE protection, absorbance; in the data active = protection mostly above about 24%, no sharp cut-off; inactive = mostly below about 26%
* marks the source's active call; other numbers are inactive results; [ ] = dose if it differs, or a comment.

Cn1nc(C(=O)NCc2ccco2)c2ccccc2c1=O was read as Phagocytosis inh -1 and Measles CPE 24*.
Screening Cc1cccc(NC(=O)CN2C(=O)COc3ccc(Cl)cc32)c1 returned PTK2B oligo ant -0.03, Phagocytosis inh 1, DAT uptake mod 0.96, Cav32 inh -3.5 and Measles CPE 5.
Cc1ccc(S(=O)(=O)N2CCOCC2)cc1C(=O)N1CCOCC1 was read as PTK2B oligo ant -0.7, Phagocytosis inh 0, HIV Rev-RRE inh 2, DAT uptake mod 0.12, Cav32 inh 0.38 and Measles CPE 9.
Cc1ccc(-c2[nH]n3c(=O)c4c(nc3c2C)CCCC4)cc1 was read as PTK2B oligo ant -0.36, HIV Rev-RRE inh 8, DAT uptake mod 0.21, Cav32 inh -0.54 and Measles CPE 31*.
Screening O/N=C/c1cc(Br)ccc1OCc1ccccc1F returned PTK2B oligo ant -1.1, HIV Rev-RRE inh 15, DAT uptake mod 0.92 and Cav32 inh -1.6.
Screening Cc1ccc(S(=O)(=O)c2nc(Nc3nccs3)sc2Cl)cc1 returned PTK2B oligo ant -3.1*, Phagocytosis inh 0, HIV Rev-RRE inh 4, DAT uptake mod 0.022, Cav32 inh -0.3 and Measles CPE 4.
COc1ccc(C(=O)NCc2nnc(SCC(=O)Nc3nc4ccccc4s3)o2)cc1OC was read as Phagocytosis inh -8 and Measles CPE 23.
`COc1ccc(Cc2nc(C(=O)Nc3ccc(OC)cc3)cs2)cc1` gave PTK2B oligo ant 0.21, Phagocytosis inh 1, HIV Rev-RRE inh 7, DAT uptake mod 0.43, Cav32 inh -1.7 and Measles CPE 2.
For CCCNC(=O)c1ccc2c(c1)C1C3CCC(C3)C1C(c1ccccc1)N2 (configuration not stated) the results were PTK2B oligo ant 0.04, Phagocytosis inh 1, HIV Rev-RRE inh 2, DAT uptake mod 2, Cav32 inh -5* and Measles CPE 4.
O=C(C1=C[C@@H](c2ccc(C(F)(F)F)cc2)C[C@@H](OCCCCO)O1)N1CCN(Cc2ccc3c(c2)OCO3)CC1 was read as DAT uptake mod 0.45 and Cav32 inh -2.9.
Screening CCOC(=O)c1c(-c2ccco2)csc1NC(=O)CSc1nnc(N)s1 returned PTK2B oligo ant 0.66, HIV Rev-RRE inh 1, DAT uptake mod 0.23, Cav32 inh -1.2 and Measles CPE 0.
`Nc1c(C(=O)NCc2ccccc2)nnn1Cc1ccc(F)cc1` gave Phagocytosis inh 0, DAT uptake mod -0.32, Cav32 inh -0.44 and Measles CPE 7.
Cc1cc(/C=C2/NC(=O)N(c3ccccc3)C2=O)c(C)n1C(C)C was read as Phagocytosis inh -3 and Measles CPE 55*.
`CC(C)(C)NC(=O)CN(C(=O)Cn1nnc(-c2ccc(Cl)cc2)n1)C1CCN(Cc2ccccc2)CC1` gave PTK2B oligo ant 1, HIV Rev-RRE inh 8, DAT uptake mod 1.9, Cav32 inh -7.6* and Measles CPE 8.
`COc1cc(/C=C/C(=O)OCC(=O)N2CCN(C(=O)c3ccco3)CC2)ccc1O` gave Phagocytosis inh -2 and Measles CPE 4.
`O=C(c1ccc(Br)s1)N1CCN(Cc2ccc3c(c2)OCO3)CC1` gave PTK2B oligo ant -0.61, Phagocytosis inh -4, HIV Rev-RRE inh 7, DAT uptake mod 2.1*, Cav32 inh -0.19 and Measles CPE 11.
For Cc1ccccc1Nc1nc(-c2sc(NC(=O)c3ccccc3)nc2C)cs1 the results were Phagocytosis inh -1, HIV Rev-RRE inh 9, DAT uptake mod 2.5*, Cav32 inh -1.3 and Measles CPE 16.
For CC(C)(C)c1ccc(OCC(=O)NNC(=S)NC(=O)c2ccccc2[N+](=O)[O-])c(Br)c1 the results were Phagocytosis inh -2 and Measles CPE 5.
`O=C(CSc1nccn1-c1cccc(Cl)c1)Nc1ccc2c(c1)OCCO2` gave Phagocytosis inh 0, HIV Rev-RRE inh 6, DAT uptake mod 0.48, Cav32 inh -3.7* and Measles CPE 11.
`CN(CC(=O)Nc1ccc(F)cc1)C(=O)COc1ccc(C(=O)c2ccccc2)cc1` gave Phagocytosis inh -11.
